For series [1], the species on record is Canis familiaris. Description: Effect on the transmembrane potential of dog Purkinje fibers paced at a basic cycle length of stimulation of 300 ms, repolarization time to -60 mV. It is filed as functional. To be noted: Canis lupus familiaris; Purkinje fiber. Summed up: (§1)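 Purkinje fiber bundles were taken from pentobarbital-anesthetized mongrel dogs. They were superfused at 37.5-38.0 °C with Tyrode's (mM: NaCl 138, KCl 4, CaCl2 2, NaHCO3 24, MgCl2 0.5, Na2HPO4 1.8, dextrose 5) gassed with 95% O2-5% CO2, pH 7.3-7.4. Stimulation used 2.0 ms pulses at twice threshold. Fibers were equilibrated ≥1 h before drug. Action potentials were recorded at 4-6 sites and averaged per fiber.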

Series [2] is filed under the species Canis familiaris. Description: Effect on the transmembrane potential of dog Purkinje fibers paced at a basic cycle length of stimulation of 1000 ms, repolarization time to -60 mV. It is filed as functional. To be noted: Canis lupus familiaris; Purkinje fiber. Summed up:
as §1

For series [3], the species on record is Canis familiaris. Description: Effect on the transmembrane potential of dog Purkinje fibers paced at a basic cycle length of stimulation of 1000 ms, repolarization time to -60 mV, at a concentration of 0.3 uM. It is filed as functional. To be noted: Canis lupus familiaris, Purkinje fiber. The method in brief:
as §1

The test system of series [4] is Canis familiaris. Description: Effect on atrial effective refractory period, after intravenous administration in open-chest anesthetized dogs at dose of 1.0 mg/kg. It is filed as functional, Canis lupus familiaris, Cardiac atrium.
Series [5] concerns Canis familiaris. Description: Effect on ventricular effective refractory period, after intravenous administration in open-chest anesthetized dogs at dose of 1.0 mg/kg. It is filed as functional, Canis lupus familiaris, Cardiac ventricle. Summed up:
(§2)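 Mongrel dogs, pentobarbital-anesthetized (30 mg/kg iv plus 5 mg/kg per h), open chest. Compound given iv. Atrial and ventricular effective refractory periods and conduction times measured during pacing at 300 ms, along with heart rate and mean arterial pressure. Two doses per compound, chosen from dose-response runs. Values are % change from predrug, mean ± SE.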

The subject of series [6] is Canis familiaris. Description: Effect on mean arterial pressure, after intravenous administration in open-chest anesthetized dogs at dose of 0.1 mg/kg. It is filed as functional, Canis lupus familiaris, Artery.
Series [7] concerns Canis familiaris. Description: Effect on heart rate, after intravenous administration in open-chest anesthetized dogs at dose of 0.1 mg/kg. It is filed as functional, Canis lupus familiaris.
Series [8] concerns Canis familiaris. Description: Effect on ventricular conduction time, after intravenous administration in open-chest anesthetized dogs at dose of 0.1 mg/kg. It is filed as functional, Canis lupus familiaris, Cardiac ventricle.
Series [9] deals with Canis familiaris. Description: Effect on atrial conduction time, after intravenous administration in open-chest anesthetized dogs at dose of 0.1 mg/kg. It is filed as functional, Canis lupus familiaris, Cardiac atrium.
For series [10], the species on record is Canis familiaris. Description: Effect on the transmembrane potential of dog Purkinje fibers paced at a basic cycle length of stimulation of 300 ms, repolarization time to -60 mV, at a concentration of 0.3 uM. It is filed as functional. To be noted: Canis lupus familiaris, Purkinje fiber. The method in brief: as §1
Series [11] has as its system Canis familiaris. Description: Effect on ventricular conduction time, after intravenous administration in open-chest anesthetized dogs at dose of 1.0 mg/kg. It is filed as functional, Canis lupus familiaris, Cardiac ventricle.
Series [12] deals with Canis familiaris. Description: Effect on ventricular effective refractory period, after intravenous administration in open-chest anesthetized dogs at dose of 0.1 mg/kg. It is filed as functional, Canis lupus familiaris, Cardiac ventricle.
Series [13] relates to Canis familiaris. Description: Effect on atrial conduction time, after intravenous administration in open-chest anesthetized dogs at dose of 1.0 mg/kg. It is filed as functional, Canis lupus familiaris, Cardiac atrium.
Series [14] concerns Canis familiaris. Description: Effect on mean arterial pressure, after intravenous administration in open-chest anesthetized dogs at dose of 1.0 mg/kg. It is filed as functional, Canis lupus familiaris, Artery.
In series [15] the test system is Canis familiaris. Description: Effect on atrial effective refractory period, after intravenous administration in open-chest anesthetized dogs at dose of 0.1 mg/kg. It is filed as functional, Canis lupus familiaris, Cardiac atrium.
Series [16] concerns Canis familiaris. Description: Effect on heart rate, after intravenous administration in open-chest anesthetized dogs at dose of 1.0 mg/kg. It is filed as functional, Canis lupus familiaris.
The species entered for series [17] is Canis familiaris. Description: Effect on the transmembrane potential of dog Purkinje fibers paced at a basic cycle length of stimulation of 300 ms, repolarization time to -60 mV at 3 uM concentration. It is filed as functional. The settings on record: Canis lupus familiaris, Purkinje fiber. The method in brief:
as §1

For series [18], the species on record is Canis familiaris. Description: Effect on the transmembrane potential of dog Purkinje fibers paced at a basic cycle length of stimulation of 1000 ms, repolarization time to -60 mV at 3 uM concentration. It is filed as functional. The settings on record: Canis lupus familiaris, Purkinje fiber. The method in brief:
as §1

Series [19] concerns Canis familiaris. Description: Effect on ventricular effective refractory period, after intravenous administration in open-chest anesthetized dogs at dose of 5.0 mg/kg. It is filed as functional, Canis lupus familiaris, Cardiac ventricle. The method in brief:
as §2

Series [20] has as its system Canis familiaris. Description: Effect on ventricular effective refractory period, after intravenous administration in open-chest anesthetized dogs at dose of 2.5 mg/kg. It is filed as functional, Canis lupus familiaris, Cardiac ventricle. Summed up: as §2
The subject of series [21] is Canis familiaris. Description: Effect on atrial conduction time, after intravenous administration in open-chest anesthetized dogs at dose of 2.5 mg/kg. It is filed as functional, Canis lupus familiaris, Cardiac atrium.
The test system of series [22] is Canis familiaris. Description: Effect on atrial effective refractory period, after intravenous administration in open-chest anesthetized dogs at dose of 2.5 mg/kg. It is filed as functional, Canis lupus familiaris, Cardiac atrium.
The subject of series [23] is Canis familiaris. Description: Effect on mean arterial pressure, after intravenous administration in open-chest anesthetized dogs at dose of 5.0 mg/kg. It is filed as functional, Canis lupus familiaris, Artery.
In series [24] the test system is Canis familiaris. Description: Effect on atrial conduction time, after intravenous administration in open-chest anesthetized dogs at dose of 5.0 mg/kg. It is filed as functional, Canis lupus familiaris, Cardiac atrium.
The subject of series [25] is Canis familiaris. Description: Effect on heart rate, after intravenous administration in open-chest anesthetized dogs at dose of 2.5 mg/kg. It is filed as functional, Canis lupus familiaris.
In series [26] the test system is Canis familiaris. Description: Effect on ventricular conduction time, after intravenous administration in open-chest anesthetized dogs at dose of 2.5 mg/kg. It is filed as functional, Canis lupus familiaris, Cardiac ventricle.
In series [27] the test system is Canis familiaris. Description: Effect on heart rate, after intravenous administration in open-chest anesthetized dogs at dose of 5.0 mg/kg. It is filed as functional, Canis lupus familiaris.
The test system of series [28] is Canis familiaris. Description: Effect on mean arterial pressure, after intravenous administration in open-chest anesthetized dogs at dose of 2.5 mg/kg. It is filed as functional, Canis lupus familiaris, Artery.
The test system of series [29] is Canis familiaris. Description: Effect on ventricular conduction time, after intravenous administration in open-chest anesthetized dogs at dose of 5.0 mg/kg. It is filed as functional, Canis lupus familiaris, Cardiac ventricle.
In series [30] the test system is Canis familiaris. Description: Effect on atrial effective refractory period, after intravenous administration in open-chest anesthetized dogs at dose of 5.0 mg/kg. It is filed as functional, Canis lupus familiaris, Cardiac atrium.
Series [31] has as its system Canis familiaris. Description: Atrial effective refractory period, after intravenous administration in open-chest anesthetized dogs at dose of 10.0 mg/kg.
Series [32] deals with Canis familiaris. Description: Ventricular effective refractory period, after intravenous administration in open-chest anesthetized dogs at dose of 0.5 mg/kg. It is filed as functional, Canis lupus familiaris, Heart. To be noted: dose 10.0 mg/kg, in the assay text read “10.0 mg/kg” for “0.5 mg/kg”. Summed up:
as §2

In series [33] the test system is Canis familiaris. Description: Mean arterial pressure, after intravenous administration in open-chest anesthetized dogs at dose of 0.5 mg/kg. It is filed as functional, Canis lupus familiaris, Artery. To be noted: dose 10.0 mg/kg, in the assay text read “10.0 mg/kg” for “0.5 mg/kg”. The method in brief:
as §2

Series [34] relates to Canis familiaris. Description: Mean arterial pressure, after intravenous administration in open-chest anesthetized dogs at dose of 0.05 mg/kg. It is filed as functional, Canis lupus familiaris, Artery. The settings on record: dose 5.0 mg/kg, in the assay text read “5.0 mg/kg” for “0.05 mg/kg”. Summed up:
as §2

The test system of series [35] is Canis familiaris. Description: Ventricular effective refractory period, after intravenous administration in open-chest anesthetized dogs at dose of 0.05 mg/kg. The settings on record: dose 5.0 mg/kg, in the assay text read “5.0 mg/kg” for “0.05 mg/kg”. It is filed as functional, Canis lupus familiaris, Heart. Summed up:
as §2

In series [36] the test system is Canis familiaris. Description: Atrial conduction time, after intravenous administration in open-chest anesthetized dogs at dose of 10.0 mg/kg.
The test system of series [37] is Canis familiaris. Description: Heart rate, after intravenous administration in open-chest anesthetized dogs at dose of 0.5 mg/kg. It is filed as functional, Canis lupus familiaris. To be noted: dose 10.0 mg/kg, in the assay text read “10.0 mg/kg” for “0.5 mg/kg”. Summed up: as §2
For series [38], the system named is Canis familiaris. Description: Heart rate, after intravenous administration in open-chest anesthetized dogs at dose of 0.05 mg/kg. It is filed as functional, Canis lupus familiaris. To be noted: dose 5.0 mg/kg, in the assay text read “5.0 mg/kg” for “0.05 mg/kg”. Summed up: as §2
The test system of series [39] is Canis familiaris. Description: Ventricular conduction time, after intravenous administration in open-chest anesthetized dogs at dose of 0.5 mg/kg. It is filed as functional, Canis lupus familiaris, Heart. To be noted: dose 10.0 mg/kg, in the assay text read “10.0 mg/kg” for “0.5 mg/kg”. Summed up:
as §2

Series [40] can be described thus: Maximum rate of depolarization of the upstroke of the action potentia at 3 uM concentration. The method in brief: (§3)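 Purkinje fiber bundles from pentobarbital-anesthetized mongrel dogs, superfused at 37.5-38.0 °C with Tyrode's solution (95% O2-5% CO2, pH 7.3-7.4). Stimulation with 2.0 ms square pulses at 2× threshold. Fibers equilibrated at least 1 h before drug. Action potentials recorded at four to six sites, control vs drug, and averaged per fiber.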

Series [41] in a line: Maximum rate of depolarization of the upstroke of the action potential at 3 uM concentration. Details: unit not given beside the values. Summed up:
as §3

The values that follow come from ChEMBL document CHEMBL1125376, “Class III antiarrhythmic activity of novel substituted 4-[(methylsulfonyl)amino]benzamides and sulfonamides” (J Med Chem, 1992).

Regarding `CS(=O)(=O)Nc1ccc(S(=O)(=O)N2CCNc3nc4ccccc4n3CC2)cc1`, the APD60 in the series listed under Canis familiaris [1] was found to be 24; in the series filed under Canis familiaris [2], 42.

Consider `Cc1cccc(CCN2CCC(C(=O)c3ccc(NS(C)(=O)=O)cc3)CC2)n1`, for which the APD60 worked out at 74 in the series listed under Canis familiaris [3], 21 in the series filed under Canis familiaris [1], 27 in the series listed under Canis familiaris [10] and 53 in the series listed under Canis familiaris [2]. Moreover, the Change in the series on Canis familiaris [4] is given as 55%; in the series with Canis familiaris [5] it was 26%; in the series on Canis familiaris [6], -6%; with Canis familiaris [7] it was -18%; in the series with Canis familiaris [8], -3%; in the series on Canis familiaris [9], 1%. For the same molecule, the Change with Canis familiaris [11] is -2%; in the series with Canis familiaris [12], 20%; in the series on Canis familiaris [13], 1%; in the series with Canis familiaris [14], -19%; in the series on Canis familiaris [15], 34%; with Canis familiaris [16] it was -25%.

Turning to `CN(CCNS(=O)(=O)c1ccc(NS(C)(=O)=O)cc1)c1nc2ccccc2n1C.Cl`, the APD60 in the series listed under Canis familiaris [17] came out at 16; in the series filed under Canis familiaris [18], 50.

As to `CC(C)NCC(O)c1ccc(NS(C)(=O)=O)cc1` (configuration not stated) [SOTALOL], the Change is reported as 25% in the series with Canis familiaris [19]; 19% in the series with Canis familiaris [20]; -5% in the series with Canis familiaris [21]; 42% with Canis familiaris [22]; -17% in the series on Canis familiaris [23]; -7% in the series with Canis familiaris [24]. The Change was -27% in the series on Canis familiaris [25]; -1% with Canis familiaris [26]; -28% in the series with Canis familiaris [27]; -16% in the series with Canis familiaris [28]; -1% in the series with Canis familiaris [29]; 57% in the series with Canis familiaris [30]. In addition, the APD60 in the series listed under Canis familiaris [1] came to 18; in the series filed under Canis familiaris [2] it was 56.

With `CN(CCN(C)S(=O)(=O)c1ccc(NS(C)(=O)=O)cc1)c1ccc2ccccc2n1`, the APD60 in the series filed under Canis familiaris [1] was determined as 20; in the series filed under Canis familiaris [2], 46.

For `CN(CCN1CCn2c1nc1ccccc12)S(=O)(=O)c1ccc(NS(C)(=O)=O)cc1.Cl`, the Change is on record as 66% in the series on Canis familiaris [31]; 19% in the series with Canis familiaris [32]; -8% in the series with Canis familiaris [33]; -9% in the series with Canis familiaris [34]; 18% in the series with Canis familiaris [35]; 3% in the series on Canis familiaris [36]. The Change in the series on Canis familiaris [37] is -24%; with Canis familiaris [38], -15%; with Canis familiaris [39] it was -5%. The APD60 in the series filed under Canis familiaris [3] was 30; in the series listed under Canis familiaris [1], 16; in the series listed under Canis familiaris [2], 30.

As for `CN(CCNc1nc2ccccc2n1C)S(=O)(=O)c1ccc(NS(C)(=O)=O)cc1.Cl`, the Vmax in series [40] was 6; in series [41], 1. For the same molecule, the APD60 came out at 19 in the series filed under Canis familiaris [17] and 67 in the series filed under Canis familiaris [18].
